UBC9 SUMO inh – blocks human SUMOylation mediated by UBC9. inhibition, % at 35 µM. HTRF SUMOylation assay, SAE1/SAE2 + UBC9, in vitro. P63279. hit rate 0.36% among 290,000; in the data active = inhibition above about 50%, passing the limit was not always enough
Target sequence (P63279 whole entry, looked up): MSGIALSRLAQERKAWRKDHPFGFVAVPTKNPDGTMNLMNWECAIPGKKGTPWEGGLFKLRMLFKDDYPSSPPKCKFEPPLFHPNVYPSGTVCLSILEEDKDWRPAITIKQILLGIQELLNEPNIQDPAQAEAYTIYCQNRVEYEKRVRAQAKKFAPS
Redox H2O2 prof – compounds producing H2O2 with reducing agent – biochemical, NIH compound library profiling, artefact control for MLSCN library redox annotation, primary screen | DTT-dependent redox cycling H2O2, phenol red/HRP absorbance; 100% = 100 µM peroxide control, 0% = buffer | activation, % at 10 µM | hit rate 0.03% among 200,000 | AID 878;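 active = activation of at least 50% relative to the plate's high and low controls in the primary single-dose screen; inactive = activation below 50%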;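 note: compound incubated with DTT at 0.8 mM final as the reducing agent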
GSTO1 inh – blocks human GSTO1 in RBBP9 counter-screen; P78417; recombinant GSTO1, activity-based probe fluorescence polarization; inhibition, % at 5.96 µM; hit rate 1.1% among 300,000;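 active = inhibition above the campaign mean inhibition plus 3 SD, cut at about 35% in these data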;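 note: 0% = GSTO1-1 with DMSO and 100% = wells lacking GSTO1-1 enzyme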
Target sequence (P78417 whole entry, looked up): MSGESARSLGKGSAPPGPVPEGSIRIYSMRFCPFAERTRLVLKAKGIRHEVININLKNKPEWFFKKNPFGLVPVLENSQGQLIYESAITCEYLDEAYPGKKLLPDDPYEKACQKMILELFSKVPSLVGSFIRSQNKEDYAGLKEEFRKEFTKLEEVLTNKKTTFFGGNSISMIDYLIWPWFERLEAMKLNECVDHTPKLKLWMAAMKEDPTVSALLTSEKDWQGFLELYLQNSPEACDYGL
Apaf-1 inh – blocks human Apaf-1 apoptosome activity; hit rate 0.71% among 330,000; O14727; inhibition, % at 20 µM; reconstituted apoptosome caspase-3 activity, DEVD-Rh110 fluorescence; active = inhibition of at least 40% at 20 µM;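 note: plate controls were DMSO wells for no effect and DEVD-CHO caspase inhibitor wells for full effect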
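Assay system: Apoptosome proteins | Medium: pH 7.5 Hepes buffer with CHAPS, BSA, DTT | Also added: Cytochrome c and DEVD-Rh110 substrate | Times: 30 min plus 50 min, RT | Detection: Rhodamine 110 fluorescence at Ex 480/Em 540 nm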
HKDC1 inhibitor – HKDC1 (human) hexokinase inhibition; Q2TB90; recombinant HKDC1, G6PDH/diaphorase resazurin coupled fluorescence; inhibition, % at 20 µM; hit rate 0.16% among 340,000; AID 493160;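 active = inhibition above about 35% when tested at 20 µM, limit read from the data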;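 note: plate controls were DMSO wells with enzyme for no effect and DMSO wells lacking enzyme for full effect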
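Test system: HK5 enzyme. Quantity: 5 µg/mL HK5 final. Reagent: glucose and ATP substrates. Schedule: 90 min reaction incubation at room temperature, dark. Technique: resazurin-to-resorufin fluorescence via G6PDH and diaphorase coupling, 525/613 nm. Control set: DMSO wells with and without enzyme mix.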
Apaf-1 inh conf – Apaf-1 inhibition, single-dose confirmed. shares compounds with Apaf-1 inh. reconstituted apoptosome, caspase-3 DEVD-Rh110 fluorescence. inhibition, % at 20 µM. hit rate 25% among 1,800;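 active = mean inhibition of at least 40% at 20 µM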;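 note: plate controls were DMSO wells for no effect and DEVD-CHO caspase inhibitor control wells for full effect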
Rh110 interf inh – counter-screen for Apaf-1 inhibitors: fluorescence interference. Rh110 fluorescence interference, quenched caspase reaction. shares compounds with Apaf-1 inh. 1,800 tested, under 10 active. activation (fluorescence interference), % at 20 µM;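 active = signal rise of 40% or more at 20 µM, treated as a fluorescence artifact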
* = called active by the depositor; . = not tested or not shown. Shown are actives, neighbours in structure and some others; about 1.4% of the full set was active somewhere.

SMILES	UBC9 SUMO inh	Redox H2O2 prof	GSTO1 inh	Apaf-1 inh	HKDC1 inhibitor	Apaf-1 inh conf	Rh110 interf inh
Cc1nn(-c2ccccc2)c(C)c1CN(C)C(=O)c1ccc(S(=O)(=O)NCc2ccco2)cc1	.	.	.	49*	-4	14	2
Cc1ccc(C(=O)CCC(=O)N2CCC(C(N)=O)CC2)s1	.	.	.	0	-3	.	.
CCCCN(C)Cc1c(O)ccc2c(=O)c(-c3ccccc3OC)coc12	36	.	4	-8	4	.	.
C#CCOCCOCCOCCNc1nc(N2CCN(C(=O)[C@H](CCCCN)n3cc([C@@H](N)[C@H](C)CC)nn3)CC2)nc(N2CCN(C(=O)[C@H](CCC(=O)O)n3cc([C@@H](N)CCCCN)nn3)CC2)n1	.	.	.	47*	-2	-4	-2
Cc1cc(C(F)F)n2ncc(C(=O)NCCc3ccccc3Cl)c2n1	5	0	-4	18	31	.	.
CN(C)CCCN(C(=O)c1ccc(S(=O)(=O)N2CCCCC2)cc1)c1nc2cc3c(cc2s1)OCO3	7	.	1	42*	1	14	3
CCc1ccc2nc(NC(=O)CSCc3c(C)noc3C)sc2c1	-15	1	4	46*	5	29	5
Cc1ccc(N(C(=O)c2csnn2)C(C(=O)NC2CCCC2)c2ccccn2)c(C)c1 (configuration not stated)	1	.	3	-3	-7	.	.
CCOC(=O)N1CCN(C2=C(NS(=O)(=O)c3ccccc3)C(=O)c3ccccc3C2=O)CC1	35	.	12	48*	17	24	0
C#CCOCCOCCOCCNc1nc(N2CCN(C(=O)[C@H](CCCCN)n3cc(CN)nn3)CC2)nc(N2CCN(C(=O)[C@H](CCCCN)n3cc([C@@H](N)[C@H](C)CC)nn3)CC2)n1	.	.	.	40*	-10	6	-1
COCCN(Cc1ccccc1)C(=O)C1CCN(S(=O)(=O)c2ccc3c(c2)OCCO3)CC1	.	.	.	49*	-7	33	12
COc1ccc(C2/C=C\CN(C(=O)C3CCCC3)[C@H](Cc3ccccc3)C(=O)N2Cc2ccc(F)cc2)cc1 (some centres not stated)	-9	.	1	20	-1	.	.
CON(C)S(=O)(=O)c1cccc(C(=O)Oc2ccc(N(C)S(=O)(=O)c3ccccc3)cc2)c1	0	.	5	7	-2	.	.
Cn1c(=O)c2[nH]c(=O)cnc2n(C)c1=S	-3	0	2	56*	-6	9	2
COc1cc(/C=C2\C(=O)N(CCC#N)N=C2C)ccc1OCC(=O)Nc1ccccc1	83	0	47*	93*	9	7	-2
Cc1ccc(CNc2ccc(O)cc2)cc1	33	1	.	94*	18	11	7
Cc1cc(=O)n2nc(N3CCC(C(=O)NCc4ccccc4F)CC3)sc2n1	-2	.	0	2	0	.	.
Cc1[nH]c2ccccc2c1/C=N/Nc1nc2ccccc2[nH]1	-20	.	-22	40	-12	18	9
Oc1ccccc1C=Nc1cccc2ccccc12	43	.	22	20	8	.	.
CC1=NN(c2ccc(S(=O)(=O)O)cc2Cl)C(=O)C1	83*	0	13	66*	-1	19	-3
CCCCCc1cc(=O)oc2c(C(CCN3CCCCC3)c3ccc4c(c3)OCO4)c(OC)cc(OC)c12 (configuration not stated)	-7	.	2	66*	6	39	18
COc1cc2c(cc1OC)C1=C(C#N)CCC(=O)N1CC2	-11	2	-4	50*	-1	6	5
COc1ccc(NC(=O)CCN(c2ccc(OC)cc2)S(=O)(=O)c2ccc(C)c(C)c2)cc1	.	.	.	.	3	.	.
COc1cc(/C=N/NC(=O)/C(=C/c2ccccc2)CCO)ccc1O	-18	-1	4	5	-6	.	.
Oc1ccc(C[C@@H]2CNCCN2CCc2cc(C(F)(F)F)cc(C(F)(F)F)c2)cc1	.	.	3	32	2	.	.
Cc1cc(C)cc(OCC(=O)Nc2cccc(S(=O)(=O)NC3=NCCC3)c2)c1	.	.	.	14	-2	.	.
CC[C@H](C)[C@H](NC(=O)OCc1ccccc1)C(=O)OCC(=O)Nc1ccc(N2CCOCC2)cc1	.	.	1	9	-1	.	.
